Assay results from ChEMBL document CHEMBL2086314, “Synthesis and anticonvulsant activity of new N-Mannich bases derived from 3-(2-fluorophenyl)- and 3-(2-bromophenyl)-pyrrolidine-2,5-diones. Part II” (Bioorg Med Chem, 2012).
The source made the active and inactive calls. The rule behind the calls is not given here.

How the values were obtained:
Mus musculus [1] = assay: Anticonvulsant activity in CF-1 albino mouse assessed as protection from maximal electric shock-induced seizures at 300 mg/kg, ip measured after 0.5 hrs; assay type: functional, organism-based; set-up: dose 300 mg/kg
Outline: (§1)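 Male CF-1 mice dosed ip at 30, 100 or 300 mg/kg, suspension in 0.5% methylcellulose/water. MES: corneal electrodes primed with electrolyte containing anaesthetic, 50 mA, 60 Hz, 0.2 s. Examined 0.5 and 4 h after dosing. Value is the minimum dose protecting half or more of the animals.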

Mus musculus [2] = assay: Neurotoxicity in CF-1 albino mouse assessed as myoclonic jerks at 300 mg/kg, ip measured after 0.5 hrs by rotarod test; assay type: toxicity, organism-based; set-up: dose 300 mg/kg, route intraperitoneal; settings: in vivo
Mus musculus [3] = assay: Neurotoxicity in ip dosed CF-1 albino mouse assessed as motor impairment measured after 0.5 hrs by rotarod test; assay type: toxicity, organism-based; settings: in vivo
Outline: (§2)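 Rotarod neurotoxicity in male CF-1 mice given ip doses of 30, 100 or 300 mg/kg (0.5% methylcellulose suspension), examined 0.5 and 4 h after dosing. Impairment means failing to hold balance on the rod for 1 min. Value is the minimum dose causing toxicity in half or more of the animals; response comments are recorded.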

Mus musculus [4] = assay: Anticonvulsant activity in ip dosed CF-1 albino mouse assessed as protection against subcutaneous pentylenetetrazol-induced seizures measured after 0.5 hrs; assay type: functional; settings: read-out: MED
Outline: (§3)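 scPTZ test in male CF-1 mice. Compound suspended in 0.5% methylcellulose/water, ip at 30, 100 or 300 mg/kg. Pentylenetetrazole 85 mg/kg (CD97, clonic seizures lasting at least 5 s) given subcutaneously at the test time, read at 0.5 and 4 h. Value is the minimum dose protecting half or more of the animals.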

Mus musculus [5] = assay: Anticonvulsant activity in CF-1 albino mouse assessed as protection against subcutaneous pentylenetetrazol-induced seizures at 300 mg/kg, ip measured after 4 hrs; assay type: functional, organism-based; set-up: dose 300 mg/kg; outline: as §3
Mus musculus [6] = assay: Neurotoxicity in CF-1 albino mouse assessed as motor impairment at 300 mg/kg, ip measured after 4 hrs by rotarod test; assay type: toxicity, organism-based; set-up: dose 300 mg/kg, route intraperitoneal; settings: in vivo; outline: as §2
Mus musculus [7] = assay: Anticonvulsant activity in ip dosed CF-1 albino mouse assessed as protection from maximal electric shock-induced seizures measured after 4 hrs; assay type: functional; settings: read-out: MED; outline: as §1
Mus musculus [8] = assay: Anticonvulsant activity in CF-1 albino mouse assessed as protection from maximal electric shock-induced seizures at 300 mg/kg, ip measured after 4 hrs; assay type: functional, organism-based; set-up: dose 300 mg/kg; outline: as §1
Mus musculus [9] = assay: Neurotoxicity in CF-1 albino mouse assessed as motor impairment at 300 mg/kg, ip measured after 0.5 hrs by rotarod test; assay type: toxicity, organism-based; set-up: dose 300 mg/kg, route intraperitoneal; settings: in vivo; outline: as §2
Mus musculus [10] = assay: Anticonvulsant activity in CF-1 albino mouse assessed as protection against subcutaneous pentylenetetrazol-induced seizures at 300 mg/kg, ip measured after 0.5 hrs; assay type: functional, organism-based; set-up: dose 300 mg/kg; outline: as §3
Rattus norvegicus [11] = assay: Anticonvulsant activity in po dosed maximum electric shock-induced Sprague-Dawley rat assessed as time of peak effect; assay type: functional
Outline: (§4)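 Male Sprague–Dawley rats dosed orally (0.5% methylcellulose suspension). MES 150 mA, 60 Hz, 0.2 s; rotarod impairment is failure to keep balance for 1 min. Groups of eight, at the previously estimated time of peak effect, with doses varied until at least three points fell in the 10–90% range. ED50/TD50 with 95% confidence intervals from regression; PI = TD50/ED50.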

Rattus norvegicus [12] = assay: Anticonvulsant activity in Sprague-Dawley rat assessed as protection from maximum electric shock-induced seizures at 30 mg/kg, po measured after 4 hrs; assay type: functional
Outline: (§5)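 Male Sprague–Dawley rats, four per group, given 30 mg/kg orally as a suspension in 0.5% methylcellulose/water. MES stimulus 150 mA, 60 Hz, 0.2 s via corneal electrodes. Tested at 0.25, 0.5, 1, 2 and 4 h; value is rats protected out of four.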

Rattus norvegicus [13] = assay: Anticonvulsant activity in Sprague-Dawley rat assessed as protection from maximum electric shock-induced seizures at 30 mg/kg, po measured after 0.5 hrs; assay type: functional; outline: as §5
Rattus norvegicus [14] = assay: Anticonvulsant activity in Sprague-Dawley rat assessed as protection from maximum electric shock-induced seizures at 30 mg/kg, po measured after 0.25 hrs; assay type: functional; outline: as §5
Rattus norvegicus [15] = assay: Anticonvulsant activity in po dosed Sprague-Dawley rat assessed as protection from maximum electric shock-induced seizures; assay type: functional; outline: as §4
Rattus norvegicus [16] = assay: Anticonvulsant activity in Sprague-Dawley rat assessed as protection from maximum electric shock-induced seizures at 30 mg/kg, po measured after 1 hr; assay type: functional; outline: as §5
Rattus norvegicus [17] = assay: Neurotoxicity in Sprague-Dawley rat assessed as motor impairment at 30 mg/kg, po by rotarod test; assay type: toxicity, organism-based; set-up: dose 30 mg/kg, route oral; settings: in vivo
Outline: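 Male Sprague–Dawley rats, four animals, oral 30 mg/kg in 0.5% methylcellulose/water. Motor impairment on the rotarod (failure to keep balance for 1 min) assessed alongside MES at five times from 0.25 to 4 h.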

Rattus norvegicus [18] = assay: Anticonvulsant activity in Sprague-Dawley rat assessed as protection from maximum electric shock-induced seizures at 30 mg/kg, po measured after 2 hrs; assay type: functional; outline: as §5
Mus musculus [19] = assay: Anticonvulsant activity in ip dosed CF-1 albino mouse assessed as protection from maximal electric shock-induced seizures measured after 0.5 hrs; assay type: functional; settings: read-out: MED; outline: as §1
Mus musculus [20] = assay: Anticonvulsant activity in CF-1 albino mouse assessed as protection against 6 Hz psychomotor seizure at 100 mg/kg, ip measured after 0.25 hrs; assay type: functional; settings: route intraperitoneal
Outline: (§6)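 6-Hz psychomotor seizure in male CF-1 mice, compound suspended in 0.5% methylcellulose/water, given ip (100 or 75 mg/kg). Corneal stimulation with 0.2 ms monopolar rectangular pulses at 6 Hz for 3 s, 32 mA, constant-current device. Protected if normal exploratory behaviour resumes within 10 s. Tested 0.25–4 h after dosing; value is mice protected out of four.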

[21] = Neurotoxicity in po dosed Sprague-Dawley rat assessed as motor impairment measured at time of peak effect by rotarod test; assay type: toxicity, organism-based; settings: in vivo; outline: as §4
Mus musculus [22] = assay: Anticonvulsant activity in CF-1 albino mouse assessed as protection against 6 Hz psychomotor seizure at 100 mg/kg, ip measured after 4 hrs; assay type: functional; settings: route intraperitoneal; outline: as §6
Mus musculus [23] = assay: Anticonvulsant activity in CF-1 albino mouse assessed as protection against 6 Hz psychomotor seizure at 100 mg/kg, ip measured after 0.5 hrs; assay type: functional; settings: route intraperitoneal; outline: as §6
Mus musculus [24] = assay: Anticonvulsant activity in CF-1 albino mouse assessed as protection against 6 Hz psychomotor seizure at 100 mg/kg, ip measured after 1 hr; assay type: functional; settings: route intraperitoneal; outline: as §6
Mus musculus [25] = assay: Anticonvulsant activity in CF-1 albino mouse assessed as protection against 6 Hz psychomotor seizure at 100 mg/kg, ip measured after 2 hrs; assay type: functional; settings: route intraperitoneal; outline: as §6
Mus musculus [26] = assay: Anticonvulsant activity in ip dosed CF-1 albino mouse assessed as protection against subcutaneous pentylenetetrazol-induced seizures measured after 4 hrs; assay type: functional; settings: read-out: MED; outline: as §3
Rattus norvegicus [27] = organism: Rattus norvegicus; assay: Protective index, ratio of TD50 for Sprague-Dawley rat to ED50 for Sprague-Dawley rat assessed as protection from maximum electric shock-induced seizures; assay type: functional; outline: as §4
Mus musculus [28] = assay: Anticonvulsant activity in ip dosed maximal electric shock-induced CF-1 albino mouse assessed as time of peak effect; assay type: functional
Outline: (§7)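 ED50 and TD50 determined in male CF-1 mice after ip dosing (0.5% methylcellulose suspension) at the previously estimated time of peak effect. MES 50 mA, 60 Hz, 0.2 s. Groups of eight, with doses varied until at least three points fell between 10–90% protection or motor impairment. Regression gives ED50/TD50 with 95% confidence intervals; PI = TD50/ED50.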

Mus musculus [29] = assay: Neurotoxicity in CF-1 albino mouse assessed as motor impairment, ip measured after 4 hrs by rotarod test; assay type: toxicity, organism-based; settings: in vivo
Mus musculus [30] = organism: Mus musculus; assay: Protective index, ratio of TD50 for CF-1 albino mouse to ED50 for CF-1 albino mouse assessed as protection from maximum electric shock-induced seizures; assay type: functional; outline: as §7

Row | Compound | Activity (Mus musculus [1]) | MTC (Mus musculus [3]) [mg/kg] | minimal effective dose (Mus musculus [4]) [mg/kg] | Activity (Mus musculus [5]) | Activity (Mus musculus [6]) | minimal effective dose (Mus musculus [7]) [mg/kg] | Activity (Mus musculus [8]) | Activity (Mus musculus [9]) | Activity (Mus musculus [10]) | Time (Rattus norvegicus [11]) [h] | Activity (Rattus norvegicus [12]) [%] | Activity (Rattus norvegicus [13]) [%] | Activity (Rattus norvegicus [14]) [%] | Activity (Rattus norvegicus [16]) [%] | Activity (Rattus norvegicus [17]) | Activity (Rattus norvegicus [18]) [%] | other results
1 | O=C1CC(c2ccccc2F)C(=O)N1CN1CCN(c2ncccn2)CC1 (racemic) | inactive | 300 | 300 | inactive | Non-toxic | 100 |  |  |  |  |  |  |  |  |  |  | Activity (Mus musculus [2]): Toxic
2 | O=C1CC(c2ccccc2F)C(=O)N1CN1CCN(C2CCCCC2)CC1 (racemic) | inactive |  |  | inactive | Non-toxic |  | inactive | Non-toxic | inactive |  |  |  |  |  |  |  | 
3 | O=C1CC(c2ccccc2Br)C(=O)N1CN1CCN(C2CCCCC2)CC1 (racemic) | inactive |  |  | inactive | Non-toxic | 100 |  | Non-toxic | inactive | 2 | 25 | 50 | 50 | 100 | Non-toxic | 25 | ED50 (Rattus norvegicus [15]): < 240 mg/kg
4 | O=C1CC(c2ccccc2Br)C(=O)N1CN1CCOCC1 (racemic) |  | 300 | 300 | inactive | Non-toxic | 100 |  |  |  |  | 25 | 0 | 0 | 0 | Non-toxic | 0 | minimal effective dose (Mus musculus [19]): 100 mg/kg
5 | O=C1CC(c2ccccc2F)C(=O)N1CN1CCN(c2ccccc2)CC1 (racemic) | inactive | 300 |  |  | Non-toxic | 300 |  |  |  |  |  |  |  |  |  |  | 
6 | O=C1CC(c2ccccc2F)C(=O)N1CN1CCN(c2ccccc2F)CC1 (racemic) | inactive |  |  |  | Non-toxic |  | inactive | Non-toxic |  |  |  |  |  |  |  |  | 
7 | Cl.Cl.O=C1CC(c2ccccc2F)C(=O)N1CN1CCN(CCO)CC1 (racemic) |  |  | 300 | inactive | Non-toxic | 100 |  | Non-toxic |  | 0.5 | 25 | 25 | 25 | 50 | Non-toxic | 25 | Activity (Mus musculus [20]): 50%; Activity (Mus musculus [2]): Toxic; TD50 [21]: > 500 mg/kg; ED50 (Rattus norvegicus [15]): > 500 mg/kg; Activity (Mus musculus [22]): 0%; Activity (Mus musculus [23]): 25%; Activity (Mus musculus [24]): 0%; Activity (Mus musculus [25]): 0%
8 | CCC1(C)CC(=O)NC1=O (stereo not given) [ETHOSUXIMIDE] | inactive |  | 100 |  | Non-toxic |  | inactive | Non-toxic |  |  |  |  |  |  |  |  | minimal effective dose (Mus musculus [26]): 300 mg/kg
9 | O=C1NC(=O)C(c2ccccc2)(c2ccccc2)N1 [PHENYTOIN] |  | 100 |  | inactive |  | 30 |  |  | inactive | 2 | 75 | 100 | 25 | 75 | Non-toxic | 75 | Ratio TD50/ED50 (Rattus norvegicus [27]): 3.6; TD50 [21]: > 100 mg/kg; minimal effective dose (Mus musculus [19]): 30 mg/kg; Time (Mus musculus [28]): 1 h; MTC (Mus musculus [29]): 100 mg/kg; Ratio TD50/ED50 (Mus musculus [30]): 7.74
